According to ChEMBL document CHEMBL1145429, “Enaminone amides as novel orally active GABAA receptor modulators” (J Med Chem, 2007):
The source made the active and inactive calls. No cut-off for these calls is given here.

What was measured:
Rattus norvegicus [1] = species on record: Rattus norvegicus; assay: Displacement of [3H]flunitrazepam from BZ-site of GABAA receptor in Sprague-Dawley rat cortex membrane; type: cell membranes
Procedure, shortened: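 P2 membrane pellet (sucrose homogenate spun 1000g then 9000g), resuspended in 50 mM Na/K phosphate pH 7.4 with 200 mM NaCl. Incubated with 0.2 nM [3H]flunitrazepam, 1 µM GABA and test drug in DMSO (≤1%) for 90 min at 25 °C. Nonspecific binding defined with 1 µM clonazepam. Filtration, scintillation counting; nonlinear regression fit.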

[2] = Enhancement of [3H]flunitrazepam binding to BZ-site of GABAA receptor in Sprague-Dawley rat cortex membrane; type: cell membranes
Procedure, shortened: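 Conditions and membrane preparation match the TBPS assay, except that GABA was 1 µM. Sites were labelled with 0.2 nM [3H]flunitrazepam, and nonspecific binding was defined with 1 µM clonazepam.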

Rattus norvegicus [3] = species on record: Rattus norvegicus; assay: Enhancement of [3H]muscimol binding to BZ-site of GABAA receptor in Sprague-Dawley rat cortex membrane; type: cell membranes
[4] = (§1) Displacement of [35S]TBPS from GABAA receptor in Sprague-Dawley rat cortex membrane; type: cell membranes
Rattus norvegicus [5] = species on record: Rattus norvegicus; assay: as §1; type: cell membranes
Mus musculus [6] = assay: Anticonvulsant activity against pentylenetetrazole-induced seizures in non-Swiss Albino mouse at 50 mg/kg, ip; type: functional, organism-based; set-up: dose 50 mg/kg
Mus musculus [7] = assay: Induction of loss of righting reflex in non-Swiss Albino mouse at 50 mg/kg, ip after 40 mins; type: functional, organism-based; set-up: dose 50 mg/kg
Procedure, shortened: (§2)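 Male NSA mice were dosed at 50 mg/kg ip or po in PEG 400 and then placed on their backs. Animals staying on their backs for more than 1 min were scored as having lost the righting reflex.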

Mus musculus [8] = assay: Anxiolytic activity in non-Swiss Albino mouse assessed as reduction of time spent in dark at 3 mg/kg, po; type: functional, organism-based; set-up: dose 3 mg/kg
Procedure, shortened: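 Male NSA mice (25-30 g) were dosed po 30 min before a 3 min session in a light-dark box: a black compartment lit with red light and an illuminated white compartment, joined by a floor-level hole. Time spent in each compartment was recorded. Vehicle was 3:1 PEG 400/5% dextrose in water.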

Mus musculus [9] = assay: CNS toxicity by rotarod test in non-Swiss Albino mouse at 3 mg/kg, po; type: organism-based; set-up: dose 3 mg/kg, route oral; settings: in vivo
Procedure, shortened: (§3)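 Mice were dosed orally and scored on the rotarod for CNS depressant potential. TD50, the dose causing behavioral toxicity in half the animals, was calculated from each dose-response function by the Litchfield-Wilcoxon method.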

[10] = Therapeutic index, ratio of light-dark MED to TD50 by rotarod test in non-Swiss Albino mouse at 3 mg/kg, po; type: organism-based; set-up: dose 3 mg/kg, route oral; settings: in vivo, read-out: TI
Procedure, shortened: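 The index was calculated as […]. Both were measured in male NSA mice given oral doses. TD50 was derived by the Litchfield-Wilcoxon method, and light-dark time was recorded over a 3 min session 30 min after dosing.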

[11] = molecular target: GABA-A receptor; alpha-1/beta-2/gamma-2 (Homo sapiens) (UniProt P14867+P47870+P18507); assay: Activity at human GABAA alpha-1-beta-2-gamma-2L expressed in Xenopus oocytes assessed as potentiation of GABA currents in absence of GABA at 10 uM; type: cell-based; settings: Oocyte
Mus musculus [12] = assay: Induction of loss of righting reflex in non-Swiss Albino mouse at 50 mg/kg, po; type: functional, organism-based; set-up: dose 50 mg/kg; procedure, shortened: as §2
Mus musculus [13] = assay: Suppression of locomotor activity in non-Swiss Albino mouse at 50 mg/kg, po; type: functional, organism-based; set-up: dose 50 mg/kg
Procedure, shortened: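 Male NSA mice, either nonhabituated or habituated (30 min in the chamber on 3 consecutive days), were given compound in PEG 400 or vehicle and immediately placed in an activity chamber. Horizontal beam breaks were recorded every 5 min, over 1 h for habituated mice. Activity was taken as total distance traveled (cm), with testing between 9 a.m. and 2 p.m.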

Mus musculus [14] = assay: CNS toxicity by rotarod test in non-Swiss Albino mouse at 50 mg/kg, po; type: organism-based; set-up: dose 50 mg/kg, route oral; settings: in vivo; procedure, shortened: as §3

## O=C1CN=C(c2ccccc2Cl)c2cc([N+](=O)[O-])ccc2N1
Rattus norvegicus [1]
  Activity: Dose-dependent effect

## C#Cc1ccc(N/C=C(\C(=O)NCCC)C(=O)c2ccccc2Cl)cc1
[2]
  EC50: 60 nM
Rattus norvegicus [3]
  Activity: Active

## CCOC(=O)/C(=C\Nc1ccc(C(C)C)cc1)C(=O)c1ccccc1Cl
[4]
  IC50: 360 nM
Rattus norvegicus [5]
  Imax: 94%

## O=C(NC1CCCC1)/C(=C\Nc1ccc(Cl)cc1)C(=O)c1ccccc1Cl
[4]
  IC50: 30 nM
Rattus norvegicus [5]
  Imax: 88%
Mus musculus [6]
  Activity: inactive

## O=C(NC1CC1)/C(=C\Nc1ccc(Cl)cc1)C(=O)c1ccccc1Cl
[4]
  IC50: 30 nM
Rattus norvegicus [5]
  Imax: 92%
Mus musculus [7]
  Activity: Active
Mus musculus [6]
  Activity: inactive

## CC(C)NC(=O)/C(=C\Nc1ccc(Cl)cc1)C(=O)c1ccccc1Cl
[4]
  IC50: 40 nM
Rattus norvegicus [5]
  Imax: 80%
Mus musculus [7]
  Activity: Active
Mus musculus [8]
  Activity: Active
Mus musculus [9]
  Activity: Non-toxic
[10]
  selectivity ratio: > 10
Mus musculus [6]
  Activity: inactive
[11]
  Activity: inactive

## CC(C)(C)NC(=O)/C(=C\Nc1ccc(Cl)cc1)C(=O)c1ccccc1Cl
[4]
  IC50: 3000 nM
Rattus norvegicus [5]
  Imax: 100%
Mus musculus [6]
  Activity: inactive

## CCOC(=O)/C(=C\Nc1ccc(Cl)cc1)C(=O)c1ccccc1Cl
[4]
  IC50: 90 nM
Rattus norvegicus [5]
  Imax: 95%
Mus musculus [7]
  Activity: Active
Mus musculus [12]
  Activity: inactive
Mus musculus [13]
  Activity: inactive

## CCOC(=O)/C(=C\Nc1ccc(F)cc1)C(=O)c1cc(F)c(Cl)cc1Cl
[4]
  IC50: 130 nM
Rattus norvegicus [5]
  Imax: 87%

## CNC(=O)/C(=C\Nc1ccc(Cl)cc1)C(=O)c1ccccc1Cl
[4]
  IC50: 160 nM
Rattus norvegicus [5]
  Imax: 74%
Mus musculus [6]
  Activity: inactive

## CCOC(=O)/C(=C\Nc1ccc(C)cc1)C(=O)c1ccccc1Cl
[4]
  IC50: 450 nM
Rattus norvegicus [5]
  Imax: 93%

## C#Cc1ccc(N/C=C(\C(=O)OCC)C(=O)c2ccccc2Cl)cc1
[4]
  IC50: 8 nM
Rattus norvegicus [5]
  Imax: 100%
[2]
  EC50: 6 nM
Rattus norvegicus [3]
  Activity: Active

## CCOC(=O)/C(=C\Nc1ccc(F)cc1)C(=O)c1ccc(Cl)cc1
[4]
  IC50: 490 nM
Rattus norvegicus [5]
  Imax: 100%

## O=C(NC1CCC1)/C(=C\Nc1ccc(Cl)cc1)C(=O)c1ccccc1Cl
[4]
  IC50: 7 nM
Rattus norvegicus [5]
  Imax: 88%
Mus musculus [7]
  Activity: Active
Mus musculus [6]
  Activity: inactive

## CCNC(=O)/C(=C\Nc1ccc(Cl)cc1)C(=O)c1ccccc1Cl
[4]
  IC50: 50 nM
Rattus norvegicus [5]
  Imax: 82%
Mus musculus [7]
  Activity: Active
Mus musculus [12]
  Activity: inactive
Mus musculus [14]
  Activity: Non-toxic
Mus musculus [6]
  Activity: inactive

## NC(=O)/C(=C\Nc1ccc(Cl)cc1)C(=O)c1ccccc1Cl
Rattus norvegicus [5]
  Imax: 40%
Mus musculus [6]
  Activity: inactive

## CCOC(=O)/C(=C\Nc1ccccc1Cl)C(=O)c1ccccc1Cl
[4]
  IC50: 700 nM
Rattus norvegicus [5]
  Imax: 100%

## CC(C)C(C)NC(=O)/C(=C\Nc1ccc(Cl)cc1)C(=O)c1ccccc1Cl (stereo unspecified)
[4]
  IC50: 400 nM
Rattus norvegicus [5]
  Imax: 94%
Mus musculus [6]
  Activity: inactive

## CCCNC(=O)/C(=C\Nc1ccc(Cl)cc1)C(=O)c1ccccc1Cl
[4]
  IC50: 45 nM
Rattus norvegicus [5]
  Imax: 90%
Mus musculus [7]
  Activity: Active
Mus musculus [12]
  Activity: inactive
Mus musculus [6]
  Activity: inactive

## CCC(CC)NC(=O)/C(=C\Nc1ccc(Cl)cc1)C(=O)c1ccccc1Cl
[4]
  IC50: 80 nM
Rattus norvegicus [5]
  Imax: 86%
Mus musculus [6]
  Activity: inactive

## CCOC(=O)/C(=C\Nc1ccc(F)cc1)C(=O)c1cccc(Cl)c1
[4]
  IC50: 900 nM
Rattus norvegicus [5]
  Imax: 90%

## CCOC(=O)/C(=C\Nc1ccc(F)cc1)C(=O)c1ccccc1Cl
[4]
  IC50: 300 nM
Rattus norvegicus [5]
  Imax: 93%

## CCC(C)NC(=O)/C(=C\Nc1ccc(Cl)cc1)C(=O)c1ccccc1Cl (stereo unspecified)
[4]
  IC50: 20 nM
Rattus norvegicus [5]
  Imax: 86%
Mus musculus [7]
  Activity: Active
Mus musculus [6]
  Activity: inactive

## CCOC(=O)/C(=C\Nc1cccc(Cl)c1)C(=O)c1ccccc1Cl
[4]
  IC50: 600 nM
Rattus norvegicus [5]
  Imax: 100%
